Measurements reported in ChEMBL document CHEMBL1143108, “Design and SAR of selective T-type calcium channel antagonists containing a biaryl sulfonamide core” (Bioorg Med Chem Lett, 2008).
pIC50: −log10 of the molar value.

Key:
[1] = molecular target: T1, Voltage-dependent T-type calcium channel subunit alpha-1H (Homo sapiens, UniProt O95180); experiment: Antagonist activity at human alpha1H T-type calcium channel expressed in HEK293 cells by patch clamp technique; format: functional, cell-based
T1 sequence (O95180 whole entry): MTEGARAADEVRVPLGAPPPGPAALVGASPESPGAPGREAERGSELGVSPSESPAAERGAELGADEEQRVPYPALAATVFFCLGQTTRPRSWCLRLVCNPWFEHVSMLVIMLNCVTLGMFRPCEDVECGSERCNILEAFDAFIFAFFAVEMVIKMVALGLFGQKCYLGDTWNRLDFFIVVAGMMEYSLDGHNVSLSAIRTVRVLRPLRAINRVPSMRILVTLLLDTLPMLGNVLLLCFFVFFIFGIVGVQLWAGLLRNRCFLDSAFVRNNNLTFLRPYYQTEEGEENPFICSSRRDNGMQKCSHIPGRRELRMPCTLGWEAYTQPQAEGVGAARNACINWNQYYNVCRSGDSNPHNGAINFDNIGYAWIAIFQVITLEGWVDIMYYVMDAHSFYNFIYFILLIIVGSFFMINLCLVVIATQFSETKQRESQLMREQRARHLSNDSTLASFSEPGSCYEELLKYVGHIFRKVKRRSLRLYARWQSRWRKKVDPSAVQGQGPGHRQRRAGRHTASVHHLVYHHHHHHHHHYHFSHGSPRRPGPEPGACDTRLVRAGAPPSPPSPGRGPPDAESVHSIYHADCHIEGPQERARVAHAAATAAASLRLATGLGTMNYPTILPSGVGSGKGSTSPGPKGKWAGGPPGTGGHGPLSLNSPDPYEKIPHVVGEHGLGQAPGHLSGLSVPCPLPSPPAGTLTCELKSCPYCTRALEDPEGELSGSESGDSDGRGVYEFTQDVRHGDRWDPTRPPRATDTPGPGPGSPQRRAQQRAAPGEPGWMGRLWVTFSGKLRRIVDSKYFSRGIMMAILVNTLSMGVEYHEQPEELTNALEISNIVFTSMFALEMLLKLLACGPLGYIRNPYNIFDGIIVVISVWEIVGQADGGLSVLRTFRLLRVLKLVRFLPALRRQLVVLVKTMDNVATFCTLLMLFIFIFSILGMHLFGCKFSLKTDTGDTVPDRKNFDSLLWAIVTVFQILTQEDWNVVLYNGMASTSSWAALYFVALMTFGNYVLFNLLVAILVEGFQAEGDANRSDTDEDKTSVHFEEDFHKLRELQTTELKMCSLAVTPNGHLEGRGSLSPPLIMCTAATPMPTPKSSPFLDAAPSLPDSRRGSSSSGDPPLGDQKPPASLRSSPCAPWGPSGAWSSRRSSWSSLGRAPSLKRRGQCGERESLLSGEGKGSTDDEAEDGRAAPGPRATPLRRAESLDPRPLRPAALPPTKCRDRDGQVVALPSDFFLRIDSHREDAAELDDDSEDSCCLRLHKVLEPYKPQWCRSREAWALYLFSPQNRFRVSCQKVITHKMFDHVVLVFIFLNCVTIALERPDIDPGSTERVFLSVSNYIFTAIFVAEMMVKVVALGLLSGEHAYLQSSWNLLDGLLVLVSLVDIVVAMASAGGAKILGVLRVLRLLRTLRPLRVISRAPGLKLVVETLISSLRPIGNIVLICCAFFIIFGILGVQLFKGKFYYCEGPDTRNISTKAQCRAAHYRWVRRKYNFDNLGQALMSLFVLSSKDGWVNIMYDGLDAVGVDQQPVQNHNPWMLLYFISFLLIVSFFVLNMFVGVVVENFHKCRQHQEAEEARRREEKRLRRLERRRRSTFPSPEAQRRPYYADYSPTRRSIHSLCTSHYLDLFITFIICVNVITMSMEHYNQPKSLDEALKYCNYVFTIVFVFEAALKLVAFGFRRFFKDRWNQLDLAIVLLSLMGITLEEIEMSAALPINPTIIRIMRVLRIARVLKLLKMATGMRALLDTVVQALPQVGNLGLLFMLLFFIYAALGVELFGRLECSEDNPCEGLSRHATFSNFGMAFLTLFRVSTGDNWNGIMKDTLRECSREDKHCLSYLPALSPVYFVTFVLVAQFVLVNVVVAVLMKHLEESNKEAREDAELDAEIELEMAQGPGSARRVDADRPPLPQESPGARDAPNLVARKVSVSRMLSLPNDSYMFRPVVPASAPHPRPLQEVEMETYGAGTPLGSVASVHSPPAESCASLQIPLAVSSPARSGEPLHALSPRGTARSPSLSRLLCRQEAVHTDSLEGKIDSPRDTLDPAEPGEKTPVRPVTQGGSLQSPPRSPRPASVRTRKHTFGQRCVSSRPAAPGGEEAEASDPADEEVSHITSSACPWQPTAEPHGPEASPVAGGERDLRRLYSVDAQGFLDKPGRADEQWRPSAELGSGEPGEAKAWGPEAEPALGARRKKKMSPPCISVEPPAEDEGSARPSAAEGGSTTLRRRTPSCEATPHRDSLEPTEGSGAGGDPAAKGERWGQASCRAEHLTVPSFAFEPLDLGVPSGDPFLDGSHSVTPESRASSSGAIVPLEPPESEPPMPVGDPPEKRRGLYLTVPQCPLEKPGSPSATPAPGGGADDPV
Outline: (§1)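 Whole-cell patch clamp. Peak inward current measured before and after compound addition to the bath.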

[2] = molecular target: T1, Voltage-dependent T-type calcium channel subunit alpha-1H; experiment: Antagonist activity at human alpha1H T-type calcium channel expressed in HEK293 cells at 1 uM by patch clamp technique; format: functional, cell-based; outline: as §1
[3] = molecular target: Voltage-gated L-type calcium channel (Rattus norvegicus, UniProt P22002+Q02485+P27732); experiment: Antagonist activity at L-type calcium channel in rat aorta; format: functional, tissue-based
Outline: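 Rat aorta rings contracted near-maximally with KCl. Test compound added at increasing doses, and IC50 taken for inhibition of force as a functional L-type calcium channel read-out.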

[4] = Ratio of IC50 for L-type calcium channel in rat aorta method to IC50 for human T-type calcium channel in patch clamp method; format: tissue-based

Compound | pIC50 [1] | inhibition [2] [%] | IC50 [3] [nM] | Ratio IC50 [4]
CC1=C(C(=O)OC(C)C)C(c2cccc(Cl)c2)N(CCCN(C)C(=O)c2ccc(Oc3ccccc3)cc2)C(=O)N1 (single isomer, unassigned; enantiomer 1) | 6.74 | – | – | –
CC(=O)N(CCCN(C)C(=O)c1ccc(Oc2ccccc2)cc1)Cc1cccc(Cl)c1 | – | 5 | – | –
CC1=C(C(=O)OC(C)C)C(c2cccc(Cl)c2)N(CCCN(C)C(=O)c2ccc(Oc3ccccc3)cc2)C(=O)N1 (stereo unspecified) | 6.60 | – | 2100 | –
CC(C)NC(=O)CN(c1cccc(Cl)c1)S(=O)(=O)c1cccc(NC(=O)CN(C)C(=O)OCc2ccccc2)c1 | 5.77 | – | > 30000 | > 17
CC(C)OC(=O)CN(c1cccc(Cl)c1)S(=O)(=O)c1cccc(NC(=O)Cc2ccccc2)c1 | – | 40 | – | –
CC1=C(C(=O)OC(C)C)C(c2cccc(Cl)c2)N(CCCN(C)C(=O)c2ccc(Oc3ccccc3)cc2)C(=O)N1 (single isomer, unassigned; enantiomer 2) | 6.19 | – | 3800 | –
CC(C)OC(=O)c1ccc(NC(=O)CN(C)C(=O)OCc2ccccc2)cc1-c1cccc(Cl)c1 | – | 24 | – | –
CC(C)OC(=O)c1ccc(NC(=O)CCc2ccccc2)cc1-c1cccc(Cl)c1 | – | 6 | – | –
CC(C)CCCN(c1cccc(Cl)c1)S(=O)(=O)c1cccc(NC(=O)CN(C)C(=O)OCc2ccccc2)c1 | 6.74 | – | 12000 | 67
COCC(=O)O[C@]1(CCN(C)CCCc2nc3ccccc3[nH]2)CCc2cc(F)ccc2[C@@H]1C(C)C [MIBEFRADIL] | – | – | 7000 | –
CN(CC(=O)Nc1cccc(S(=O)(=O)N(CC(=O)O)c2cccc(Cl)c2)c1)C(=O)OCc1ccccc1 | – | 11 | – | –
CC(C)OC(=O)CN(c1cccc(Cl)c1)S(=O)(=O)c1cccc(NC(=O)CCNC(=O)OCc2ccccc2)c1 | 6.38 | 73 | 17000 | 41
CC(C)OC(=O)CN(c1cccc(Cl)c1)S(=O)(=O)c1cccc(NC(=O)CCc2ccccc2)c1 | 6.27 | – | > 30000 | > 55
CCOC(=O)CN(c1cccc(Cl)c1)S(=O)(=O)c1cccc(NC(=O)CN(C)C(=O)OCc2ccccc2)c1 | – | 35 | – | –
CN(C)CCNC(=O)CN(c1cccc(Cl)c1)S(=O)(=O)c1cccc(NC(=O)CN(C)C(=O)OCc2ccccc2)c1 | – | 22 | – | –
CC(=O)Nc1cccc(S(=O)(=O)N(CC(=O)OC(C)C)c2cccc(Cl)c2)c1 | – | 0 | – | –
CC(=O)N(CCCN(C)S(=O)(=O)c1ccc(Oc2ccccc2)cc1)C(CC(=O)OC(C)C)c1cccc(Cl)c1 (stereo unspecified) | – | 17 | – | –
CC(C)OC(=O)CN(c1cccc(Cl)c1)S(=O)(=O)c1cccc(NC(=O)CN(C)C(=O)OCc2ccccc2)c1 | 6.62 | 78 | 15000 | 62
CN(CC(=O)Nc1cccc(S(=O)(=O)N(Cc2ccccc2)c2cccc(Cl)c2)c1)C(=O)OCc1ccccc1 | 6.96 | – | 12000 | 109
CC(=O)N(CCCN(C)S(=O)(=O)c1ccc(Oc2ccccc2)cc1)Cc1cccc(Cl)c1 | – | 30 | – | –
